Source: ChEMBL document CHEMBL5356951, “Semisynthetic polymyxins with potent antibacterial activity and reduced kidney cell toxicity” (RSC Med Chem, 2023)
≈ marks a conversion by molar mass, not a printed value.

What was measured:
Type in all cases: functional
[1] = test system: Escherichia coli; assay: Antibacterial activity against Escherichia coli ATCC 25922 assessed as bacterial growth inhibition by broth microdilution assay
Summary of the method: (§1)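 Broth microdilution. Bacteria from glycerol stocks were grown overnight on blood agar at 37 °C, then colonies were suspended in TSB and grown to OD600 0.5. Compounds were dissolved in DMSO at 6.4 mg mL−1 (stock) and serially diluted in CAMHB (Mg2+ 12.5, Ca2+ 20 μg mL−1) in polypropylene plates. Inoculum was 10^6 CFU mL−1 final, incubated at 37 °C. MIC = lowest concentration without visible growth; values consistent across at least triplicate experiments.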

[2] = test system: Escherichia coli; assay: Antibacterial activity against Escherichia coli 1313 assessed as bacterial growth inhibition by broth microdilution assay; summary of the method: as §1
[3] = test system: Escherichia coli; assay: Antibacterial activity against multidrug-resistant Escherichia coli NCTC 13846 assessed as bacterial growth inhibition by broth microdilution assay
Summary of the method: (§2)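 Broth microdilution MIC. Strains grown overnight on blood agar at 37 °C, colonies suspended in TSB and grown to OD600 0.5. Compounds dissolved in DMSO (6.4 mg mL−1 stock), diluted serially in CAMHB (12.5 μg mL−1 Mg2+, 20 μg mL−1 Ca2+) on polypropylene plates. Final inoculum 10^6 CFU mL−1, 37 °C under gas-permeable membrane. MIC is the lowest concentration with no visible growth, consistent across at least triplicate experiments.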

[4] = test system: Klebsiella pneumoniae; assay: Antibacterial activity against Klebsiella pneumoniae ATCC 13883 assessed as bacterial growth inhibition by broth microdilution assay; summary of the method: as §1
[5] = test system: Klebsiella pneumoniae; assay: Antibacterial activity against Klebsiella pneumoniae JS-123 assessed as bacterial growth inhibition by broth microdilution assay; summary of the method: as §1
[6] = test system: Klebsiella pneumoniae; assay: Antibacterial activity against Klebsiella pneumoniae NCTC 13443 assessed as bacterial growth inhibition by broth microdilution assay; summary of the method: as §1
[7] = test system: Acinetobacter baumannii; assay: Antibacterial activity against Acinetobacter baumannii ATCC 19606 assessed as bacterial growth inhibition by broth microdilution assay; summary of the method: as §2
[8] = test system: Acinetobacter baumannii; assay: Antibacterial activity against Acinetobacter baumannii ATCC 17978 assessed as bacterial growth inhibition by broth microdilution assay; summary of the method: as §2
[9] = test system: Acinetobacter baumannii; assay: Antibacterial activity against multidrug-resistant Acinetobacter baumannii assessed as bacterial growth inhibition by broth microdilution assay; summary of the method: as §2
[10] = test system: Acinetobacter baumannii; assay: Antibacterial activity against Acinetobacter baumannii 2018-006 assessed as bacterial growth inhibition by broth microdilution assay; summary of the method: as §2
[11] = test system: Pseudomonas aeruginosa; assay: Antibacterial activity against Pseudomonas aeruginosa ATCC 27853 assessed as bacterial growth inhibition by broth microdilution assay; summary of the method: as §1
[12] = test system: Pseudomonas aeruginosa; assay: Antibacterial activity against Pseudomonas aeruginosa NRZ 08418 assessed as bacterial growth inhibition by broth microdilution assay; summary of the method: as §1
[13] = test system: Pseudomonas aeruginosa; assay: Antibacterial activity against Pseudomonas aeruginosa NRZ 03961 assessed as bacterial growth inhibition by broth microdilution assay; summary of the method: as §1

Structure (SMILES) | MIC [1] [µg/mL] | MIC [2] [µg/mL] | MIC [3] [µg/mL] | MIC [4] [µg/mL] | MIC [5] [µg/mL] | MIC [6] [µg/mL] | MIC [7] [µg/mL] | MIC [8] [µg/mL] | MIC [9] [µg/mL] | MIC [10] [µg/mL] | MIC [11] [µg/mL] | MIC [12] [µg/mL] | MIC [13] [µg/mL]
CC(C)CCSSC[C@@H](N)C(=O)N[C@H](C(=O)N[C@H](CN)C(=O)N[C@H]1CCNC(=O)[C@H]([C@@H](C)O)NC(=O)[C@H](CCN)NC(=O)[C@H](CCN)NC(=O)[C@H](CC(C)C)NC(=O)[C@@H](Cc2ccccc2)NC(=O)[C@H](CCN)NC1=O)[C@@H](C)O | 2 (≈ 1.73 µM) | 0.5 (≈ 0.433 µM) | 8 (≈ 6.93 µM) | 0.5 (≈ 0.433 µM) | 0.5 (≈ 0.433 µM) | 0.5 (≈ 0.433 µM) | 0.25 (≈ 0.217 µM) | 0.25 (≈ 0.217 µM) | 0.25 (≈ 0.217 µM) | 0.25 (≈ 0.217 µM) | 1 (≈ 0.866 µM) | 4 (≈ 3.46 µM) | 2 (≈ 1.73 µM)
CC(C)C[C@@H]1NC(=O)[C@@H](Cc2ccccc2)NC(=O)[C@H](CCN)NC(=O)[C@@H](NC(=O)[C@H](CN)NC(=O)[C@@H](NC(=O)[C@H](N)CSSCc2cccc(Cl)c2)[C@@H](C)O)CCNC(=O)[C@H]([C@@H](C)O)NC(=O)[C@H](CCN)NC(=O)[C@H](CCN)NC1=O | 2 (≈ 1.65 µM) | ≤ 0.125 | 2 (≈ 1.65 µM) | 0.5 (≈ 0.414 µM) | 0.5 (≈ 0.414 µM) | 2 (≈ 1.65 µM) | 0.5 (≈ 0.414 µM) | ≤ 0.25 | 8 (≈ 6.62 µM) | 2 (≈ 1.65 µM) | 4 (≈ 3.31 µM) | 2 (≈ 1.65 µM) | 2 (≈ 1.65 µM)
CC(C)C[C@@H]1NC(=O)[C@@H](Cc2ccccc2)NC(=O)[C@H](CCN)NC(=O)[C@@H](NC(=O)[C@@H](CO)NC(=O)[C@@H](NC(=O)[C@H](N)CSSCCC2CCCCC2)[C@@H](C)O)CCNC(=O)[C@H]([C@@H](C)O)NC(=O)[C@H](CCN)NC(=O)[C@H](CCN)NC1=O | 2 (≈ 1.67 µM) | 1 (≈ 0.836 µM) | 8 (≈ 6.69 µM) | 1 (≈ 0.836 µM) | 1 (≈ 0.836 µM) | 1 (≈ 0.836 µM) | 0.25 (≈ 0.209 µM) | 1 (≈ 0.836 µM) | 1 (≈ 0.836 µM) | 0.5 (≈ 0.418 µM) | 4 (≈ 3.35 µM) | 4 (≈ 3.35 µM) | 4 (≈ 3.35 µM)
CC(C)CCSSC[C@@H](N)C(=O)N[C@H](C(=O)N[C@H](CCN)C(=O)N[C@H]1CCNC(=O)[C@H]([C@@H](C)O)NC(=O)[C@H](CCN)NC(=O)[C@H](CCN)NC(=O)[C@H](CC(C)C)NC(=O)[C@@H](Cc2ccccc2)NC(=O)[C@H](CCN)NC1=O)[C@@H](C)O | 2 (≈ 1.71 µM) | 0.25 (≈ 0.214 µM) | 8 (≈ 6.85 µM) | 0.5 (≈ 0.428 µM) | 0.25 (≈ 0.214 µM) | 0.5 (≈ 0.428 µM) | 0.25 (≈ 0.214 µM) | 0.25 (≈ 0.214 µM) | 0.5 (≈ 0.428 µM) | 0.25 (≈ 0.214 µM) | 1 (≈ 0.856 µM) | 2 (≈ 1.71 µM) | 2 (≈ 1.71 µM)
CC(C)CCSSC[C@@H](N)C(=O)N[C@H](C(=O)NCC(=O)N[C@H]1CCNC(=O)[C@H]([C@@H](C)O)NC(=O)[C@H](CCN)NC(=O)[C@H](CCN)NC(=O)[C@H](CC(C)C)NC(=O)[C@@H](Cc2ccccc2)NC(=O)[C@H](CCN)NC1=O)[C@@H](C)O | 2 (≈ 1.78 µM) | 0.25 (≈ 0.222 µM) | 16 (≈ 14.2 µM) | 0.5 (≈ 0.444 µM) | 0.5 (≈ 0.444 µM) | 0.5 (≈ 0.444 µM) | 0.5 (≈ 0.444 µM) | 0.5 (≈ 0.444 µM) | 0.5 (≈ 0.444 µM) | 0.5 (≈ 0.444 µM) | 4 (≈ 3.55 µM) | 4 (≈ 3.55 µM) | 4 (≈ 3.55 µM)
CC(C)C[C@@H]1NC(=O)[C@@H](Cc2ccccc2)NC(=O)[C@H](CCN)NC(=O)[C@@H](NC(=O)[C@@H](CN)NC(=O)[C@@H](NC(=O)[C@H](N)CSSCc2cccc(Cl)c2)[C@@H](C)O)CCNC(=O)[C@H]([C@@H](C)O)NC(=O)[C@H](CCN)NC(=O)[C@H](CCN)NC1=O | 2 (≈ 1.65 µM) | 0.5 (≈ 0.414 µM) | 16 (≈ 13.2 µM) | 0.5 (≈ 0.414 µM) | 2 (≈ 1.65 µM) | 8 (≈ 6.62 µM) | 0.5 (≈ 0.414 µM) | 0.5 (≈ 0.414 µM) | 0.5 (≈ 0.414 µM) | 0.5 (≈ 0.414 µM) | 1 (≈ 0.827 µM) | 0.5 (≈ 0.414 µM) | 2 (≈ 1.65 µM)
